Assay results as given in ChEMBL document CHEMBL2375313, “Synthesis, in vitro antitumor evaluation and DNA-binding study of novel tetrahydroquinolines and some derived tricyclic and tetracyclic ring systems” (Eur J Med Chem, 2013).

Experiments:
Format in all cases: functional
[1] = test system: MCF7; test: Cytotoxicity against human MCF7 cells assessed as growth inhibition at 10 uM after 48 hrs by sulphorhodamine B assay; conditions: MCF7, 48 h, read-out: GI
Method in brief: (§1)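 NCI-60 one-dose screen per the NCI Drug Evaluation Branch protocol. Cells given a single 10 µM concentration with 48 h continuous exposure. Growth estimated by sulphorhodamine B protein assay. Result expressed as percentage growth inhibition relative to untreated growth.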

[2] = test system: K562; test: Cytotoxicity against human K562 cells assessed as growth inhibition at 10 uM after 48 hrs by sulphorhodamine B assay; conditions: K562, 48 h, read-out: GI; method in brief: as §1
[3] = test system: MDA-MB-468; test: Cytotoxicity against human MDA-MB-468 cells assessed as growth inhibition at 10 uM after 48 hrs by sulphorhodamine B assay; conditions: MDA-MB-468, 48 h, read-out: GI; method in brief: as §1
[4] = test system: MDA-MB-435; test: Cytotoxicity against human MDA-MB-435 cells assessed as growth inhibition at 10 uM after 48 hrs by sulphorhodamine B assay; conditions: MDA-MB-435, 48 h, read-out: GI; method in brief: as §1
[5] = test system: SK-OV-3; test: Cytotoxicity against human SKOV3 cells assessed as growth inhibition at 10 uM after 48 hrs by sulphorhodamine B assay; conditions: SK-OV-3, 48 h, read-out: GI; method in brief: as §1
[6] = test system: SF-268; test: Cytotoxicity against human SF268 cells assessed as growth inhibition at 10 uM after 48 hrs by sulphorhodamine B assay; conditions: SF-268, 48 h, read-out: GI; method in brief: as §1
[7] = test system: T47D; test: Cytotoxicity against human T47D cells assessed as growth inhibition at 10 uM after 48 hrs by sulphorhodamine B assay; conditions: read-out: GI; method in brief: as §1
[8] = test system: SNB-75; test: Cytotoxicity against human SNB75 cells assessed as growth inhibition at 10 uM after 48 hrs by sulphorhodamine B assay; conditions: SNB-75, 48 h, read-out: GI; method in brief: as §1
[9] = test system: A498; test: Cytotoxicity against human A498 cells assessed as growth inhibition at 10 uM after 48 hrs by sulphorhodamine B assay; conditions: A498, 48 h, read-out: GI; method in brief: as §1
[10] = test system: RXF 393; test: Cytotoxicity against human RXF393 cells assessed as growth inhibition at 10 uM after 48 hrs by sulphorhodamine B assay; conditions: RXF 393, 48 h, read-out: GI; method in brief: as §1
[11] = test system: IGROV-1; test: Cytotoxicity against human IGROV1 cells assessed as growth inhibition at 10 uM after 48 hrs by sulphorhodamine B assay; conditions: IGROV-1, 48 h, read-out: GI; method in brief: as §1
[12] = test system: NCI-H23; test: Cytotoxicity against human NCI-H23 cells assessed as growth inhibition at 10 uM after 48 hrs by sulphorhodamine B assay; conditions: NCI-H23, 48 h, read-out: GI; method in brief: as §1
[13] = test system: NCI-H522; test: Cytotoxicity against human NCI-H522 cells assessed as growth inhibition at 10 uM after 48 hrs by sulphorhodamine B assay; conditions: NCI-H522, 48 h, read-out: GI; method in brief: as §1
[14] = test system: HOP-92; test: Cytotoxicity against human HOP92 cells assessed as growth inhibition at 10 uM after 48 hrs by sulphorhodamine B assay; conditions: HOP-92, 48 h, read-out: GI; method in brief: as §1
[15] = test system: HCT-116; test: Cytotoxicity against human HCT116 cells assessed as growth inhibition at 10 uM after 48 hrs by sulphorhodamine B assay; conditions: HCT-116, 48 h, read-out: GI; method in brief: as §1
[16] = test system: UO-31; test: Cytotoxicity against human UO31 cells assessed as growth inhibition at 10 uM after 48 hrs by sulphorhodamine B assay; conditions: UO-31, 48 h, read-out: GI; method in brief: as §1
[17] = test system: SF-295; test: Cytotoxicity against human SF295 cells assessed as growth inhibition at 10 uM after 48 hrs by sulphorhodamine B assay; conditions: SF-295, 48 h, read-out: GI; method in brief: as §1
[18] = test system: CCRF-CEM; test: Cytotoxicity against human CCRF-CEM cells assessed as growth inhibition at 10 uM after 48 hrs by sulphorhodamine B assay; conditions: read-out: GI; method in brief: as §1
[19] = test system: MOLT-4; test: Cytotoxicity against human MOLT4 cells assessed as growth inhibition at 10 uM after 48 hrs by sulphorhodamine B assay; conditions: MOLT-4, 48 h, read-out: GI; method in brief: as §1
[20] = test system: OVCAR-5; test: Cytotoxicity against human OVCAR5 cells assessed as growth inhibition at 10 uM after 48 hrs by sulphorhodamine B assay; conditions: OVCAR-5, 48 h, read-out: GI; method in brief: as §1
[21] = test system: M14; test: Cytotoxicity against human M14 cells assessed as growth inhibition at 10 uM after 48 hrs by sulphorhodamine B assay; conditions: M14, 48 h, read-out: GI; method in brief: as §1
[22] = Cytotoxicity against human EKVX cells assessed as growth inhibition at 10 uM after 48 hrs by sulphorhodamine B assay; conditions: read-out: GI; method in brief: as §1
[23] = test system: UACC-62; test: Cytotoxicity against human UACC62 cells assessed as growth inhibition at 10 uM after 48 hrs by sulphorhodamine B assay; conditions: UACC-62, 48 h, read-out: GI; method in brief: as §1
[24] = test system: PC-3; test: Cytotoxicity against human PC3 cells assessed as growth inhibition at 10 uM after 48 hrs by sulphorhodamine B assay; conditions: PC-3, 48 h, read-out: GI; method in brief: as §1
[25] = test system: SK-MEL-2; test: Cytotoxicity against human SK-MEL-2 cells assessed as growth inhibition at 10 uM after 48 hrs by sulphorhodamine B assay; conditions: SK-MEL-2, 48 h, read-out: GI; method in brief: as §1
[26] = test system: SK-MEL-5; test: Cytotoxicity against human SK-MEL-5 cells assessed as growth inhibition at 10 uM after 48 hrs by sulphorhodamine B assay; conditions: SK-MEL-5, 48 h, read-out: GI; method in brief: as §1
[27] = test system: ACHN; test: Cytotoxicity against human ACHN cells assessed as growth inhibition at 10 uM after 48 hrs by sulphorhodamine B assay; conditions: read-out: GI; method in brief: as §1
[28] = test system: RPMI-8226; test: Cytotoxicity against human RPMI8226 cells assessed as growth inhibition at 10 uM after 48 hrs by sulphorhodamine B assay; conditions: RPMI-8226, 48 h, read-out: GI; method in brief: as §1
[29] = test system: CAKI-1; test: Cytotoxicity against human Caki1 cells assessed as growth inhibition at 10 uM after 48 hrs by sulphorhodamine B assay; conditions: CAKI-1, 48 h, read-out: GI; method in brief: as §1
[30] = test system: NCI/ADR-RES; test: Cytotoxicity against human NCI/ADR-RES cells assessed as growth inhibition at 10 uM after 48 hrs by sulphorhodamine B assay; conditions: read-out: GI; method in brief: as §1
[31] = test system: DU-145; test: Cytotoxicity against human DU145 cells assessed as growth inhibition at 10 uM after 48 hrs by sulphorhodamine B assay; conditions: DU-145, 48 h, read-out: GI; method in brief: as §1
[32] = test system: U-251; test: Cytotoxicity against human U251 cells assessed as growth inhibition at 10 uM after 48 hrs by sulphorhodamine B assay; conditions: U-251, 48 h, read-out: GI; method in brief: as §1
[33] = test system: LOX IMVI; test: Cytotoxicity against human LOXIMVI cells assessed as growth inhibition at 10 uM after 48 hrs by sulphorhodamine B assay; conditions: read-out: GI; method in brief: as §1
[34] = test system: Hs-578T; test: Cytotoxicity against human Hs578T cells assessed as growth inhibition at 10 uM after 48 hrs by sulphorhodamine B assay; conditions: read-out: GI; method in brief: as §1
[35] = test system: OVCAR-4; test: Cytotoxicity against human OVCAR4 cells assessed as growth inhibition at 10 uM after 48 hrs by sulphorhodamine B assay; conditions: OVCAR-4, 48 h, read-out: GI; method in brief: as §1
[36] = test system: HL-60(TB); test: Cytotoxicity against human HL-60(TB) cells assessed as growth inhibition at 10 uM after 48 hrs by sulphorhodamine B assay; conditions: HL-60, 48 h, read-out: GI
Method in brief: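 NCI-60 one-dose primary screen run to the Drug Evaluation Branch protocol. Cells are exposed to a single 10 µM concentration for 48 h continuously, and growth is read by SRB protein assay. Data are reported as percent growth of treated cells, expressed as % growth inhibition.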

[37] = test system: A549; test: Cytotoxicity against human A549 cells assessed as growth inhibition at 10 uM after 48 hrs by sulphorhodamine B assay; conditions: A549, 48 h, read-out: GI; method in brief: as §1
[38] = test system: HCT-15; test: Cytotoxicity against human HCT15 cells assessed as growth inhibition at 10 uM after 48 hrs by sulphorhodamine B assay; conditions: HCT-15, 48 h, read-out: GI; method in brief: as §1
[39] = test system: SNB-19; test: Cytotoxicity against human SNB19 cells assessed as growth inhibition at 10 uM after 48 hrs by sulphorhodamine B assay; conditions: SNB-19, 48 h, read-out: GI; method in brief: as §1
[40] = test system: SR; test: Cytotoxicity against human SR cells assessed as growth inhibition at 10 uM after 48 hrs by sulphorhodamine B assay; conditions: read-out: GI; method in brief: as §1
[41] = test system: HT-29; test: Cytotoxicity against human HT-29 cells assessed as growth inhibition at 10 uM after 48 hrs by sulphorhodamine B assay; conditions: HT-29, 48 h, read-out: GI; method in brief: as §1

COc1ccc(-c2c3c(nc4ncnc(N)c24)C(C)CCC3)cc1 (configuration not stated)
inhibition of growth at 10 µM [1]: < 10%
inhibition of growth at 10 µM [2]: 23.4%
inhibition of growth at 10 µM [3]: 11.3%
inhibition of growth at 10 µM [4]: < 10%
inhibition of growth at 10 µM [5]: < 10%
inhibition of growth at 10 µM [6]: < 10%
inhibition of growth at 10 µM [7]: 47.7%
inhibition of growth at 10 µM [8]: 20.5%
inhibition of growth at 10 µM [9]: < 10%
inhibition of growth at 10 µM [10]: 20.3%
inhibition of growth at 10 µM [11]: < 10%
inhibition of growth at 10 µM [12]: < 10%
inhibition of growth at 10 µM [13]: < 10%
inhibition of growth at 10 µM [14]: 20.4%
inhibition of growth at 10 µM [15]: 14.2%
inhibition of growth at 10 µM [16]: 10.4%
inhibition of growth at 10 µM [17]: < 10%
inhibition of growth at 10 µM [18]: 23%
inhibition of growth at 10 µM [19]: 14.3%
inhibition of growth at 10 µM [20]: < 10%
inhibition of growth at 10 µM [21]: < 10%
inhibition of growth at 10 µM [22]: 11.5%
inhibition of growth at 10 µM [23]: 20.9%
inhibition of growth at 10 µM [24]: 15%
inhibition of growth at 10 µM [25]: < 10%
inhibition of growth at 10 µM [26]: 10%
inhibition of growth at 10 µM [27]: 10%
inhibition of growth at 10 µM [28]: 25%
inhibition of growth at 10 µM [29]: < 10%
inhibition of growth at 10 µM [30]: 16.3%
inhibition of growth at 10 µM [31]: < 10%
inhibition of growth at 10 µM [32]: 18.5%
inhibition of growth at 10 µM [33]: 13%
inhibition of growth at 10 µM [34]: < 10%
inhibition of growth at 10 µM [35]: 12.6%
inhibition of growth at 10 µM [36]: < 10%
inhibition of growth at 10 µM [37]: < 10%
inhibition of growth at 10 µM [38]: 20%
inhibition of growth at 10 µM [39]: 10%
inhibition of growth at 10 µM [40]: 17.3%
inhibition of growth at 10 µM [41]: < 10%

COc1ccc(-c2c3c(nc4nc(C)[nH]c(=O)c24)C(C)CCC3)cc1 (configuration not stated)
inhibition of growth at 10 µM [1]: < 10%
inhibition of growth at 10 µM [2]: 11.2%
inhibition of growth at 10 µM [3]: < 10%
inhibition of growth at 10 µM [4]: 19%
inhibition of growth at 10 µM [5]: < 10%
inhibition of growth at 10 µM [6]: < 10%
inhibition of growth at 10 µM [7]: 18.2%
inhibition of growth at 10 µM [8]: < 10%
inhibition of growth at 10 µM [9]: < 10%
inhibition of growth at 10 µM [10]: 12.5%
inhibition of growth at 10 µM [11]: < 10%
inhibition of growth at 10 µM [12]: < 10%
inhibition of growth at 10 µM [13]: 22%
inhibition of growth at 10 µM [14]: 21.3%
inhibition of growth at 10 µM [15]: < 10%
inhibition of growth at 10 µM [16]: < 10%
inhibition of growth at 10 µM [17]: < 10%
inhibition of growth at 10 µM [18]: 16.5%
inhibition of growth at 10 µM [19]: 23.3%
inhibition of growth at 10 µM [20]: 11.4%
inhibition of growth at 10 µM [21]: < 10%
inhibition of growth at 10 µM [22]: < 10%
inhibition of growth at 10 µM [23]: 14.8%
inhibition of growth at 10 µM [24]: 14.2%
inhibition of growth at 10 µM [25]: < 10%
inhibition of growth at 10 µM [26]: 13.6%
inhibition of growth at 10 µM [27]: 11.3%
inhibition of growth at 10 µM [28]: 21.8%
inhibition of growth at 10 µM [29]: < 10%
inhibition of growth at 10 µM [30]: < 10%
inhibition of growth at 10 µM [31]: < 10%
inhibition of growth at 10 µM [32]: < 10%
inhibition of growth at 10 µM [33]: 17.3%
inhibition of growth at 10 µM [34]: < 10%
inhibition of growth at 10 µM [35]: < 10%
inhibition of growth at 10 µM [36]: < 10%
inhibition of growth at 10 µM [37]: 10%
inhibition of growth at 10 µM [38]: 11%
inhibition of growth at 10 µM [39]: < 10%
inhibition of growth at 10 µM [40]: 46.8%
inhibition of growth at 10 µM [41]: < 10%
